Square brackets hold non-standard residues; d marks the D form. Peptide text beside a SMILES is read from it. Tic = O=C(O)[C@@H]1Cc2ccccc2CN1
Experiments:
Rattus norvegicus [1] = test: Antithrombotic activity in Wistar rat assessed as thrombus weight at 10 nmol/kg, iv (reference value: 24.09 +/- 2.33 mg); type: functional
[2] = Antiplatelet activity against pig platelet assessed as inhibition of thrombin-induced platelet aggregation by spectrophotometry; type: functional, cell-based; conditions: Sus scrofa
In short: (§1)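 Pig blood (six pigs) spun 1000 rpm 10 min for PRP, then 1500 rpm 10 min for PPP; PRP adjusted to 2×10^8 platelets/mL with autologous PPP. Compound (final 100 µM to 1 nM, diluted in NS from DMSO/NS stock) or NS added, then inducer at final PAF 0.1 µM, ADP 10 µM, AA 350 µM or thrombin 0.1 U/mL.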

[3] = Antiplatelet activity against pig platelet assessed as inhibition of ADP-induced platelet aggregation by spectrophotometry; type: functional, cell-based; conditions: Sus scrofa; in short: as §1
[4] = Antiplatelet activity against pig platelet assessed as inhibition of arachidonic acid-induced platelet aggregation by spectrophotometry; type: functional, cell-based; conditions: Sus scrofa; in short: as §1
Aorta = test: Inhibition of noradrenaline-induced contraction in Wistar rat thoracic aortic ring assessed as vasorelaxant activity at 300 uM treated after noradrenaline challenge; type: functional; design: scale not given: the % may be the effect or the level left
In short: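 Male Wistar rats, 250–300 g, were decapitated and aortic strips were mounted in 37 °C Krebs solution (pH 7.4) gassed with 95% O2/5% CO2, connected to a tension transducer. Strips were contracted with 59 µM noradrenaline, washed, stabilised 30 min, then re-contracted with 59 µM noradrenaline. At peak contraction, compound in ethanol or ethanol alone was added and relaxation was recorded.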

[5] = Antiplatelet activity against pig platelet assessed as inhibition of PAF-induced platelet aggregation by spectrophotometry; type: functional, cell-based; conditions: Sus scrofa; in short: as §1
[6] = Antiplatelet activity against pig platelet assessed as inhibition of ADP-induced platelet aggregation at 10 uM by spectrophotometry; type: functional; conditions: Sus scrofa; in short: as §1
[7] = Antiplatelet activity against pig platelet assessed as inhibition of PAF-induced platelet aggregation at 10 uM by spectrophotometry; type: functional; conditions: Sus scrofa; in short: as §1
[8] = Antiplatelet activity against pig platelet assessed as inhibition of thrombin-induced platelet aggregation at 10 uM by spectrophotometry; type: functional; conditions: Sus scrofa; in short: as §1
[9] = Antiplatelet activity against pig platelet assessed as inhibition of arachidonic acid-induced platelet aggregation at 10 uM by spectrophotometry; type: functional; conditions: Sus scrofa; in short: as §1
Rattus norvegicus [10] = test: Antithrombotic activity in Wistar rat assessed as thrombus weight at 15 umol/kg, iv (reference value: 25.99 +/- 2.41 mg); type: functional
Rattus norvegicus [11] = test: Antithrombotic activity in Wistar rat assessed as thrombus weight at 15 umol/kg, iv (reference value: 28.54 +/- 2.62 mg); type: functional

| SMILES | Activity (Aorta) | inhibition at 10 µM [6] | inhibition at 10 µM [7] | inhibition at 10 µM [8] | inhibition at 10 µM [9] | Activity (Rattus norvegicus [10]) | Activity (Rattus norvegicus [11]) | other results |
| --- | --- | --- | --- | --- | --- | --- | --- | --- |
| CC(C)[C@@H](C(=O)O)N1C(=O)[C@@H]2Cc3ccccc3CN2C1(C)C | 16% | – | – | – | – | – | – | Activity (Rattus norvegicus [1]): 14.01 mg; IC50 [2]: 610 nM; IC50 [3]: 175 nM; IC50 [4]: 292 nM; IC50 [5]: 525 nM |
| COC(=O)[C@H](CC(N)=O)N1C(=O)[C@@H]2Cc3ccccc3CN2C1(C)C | 47.89% | 33.9% | 25.8% | 19.8% | 30.1% | 19.54 mg | – | – |
| COC(=O)[C@H](Cc1ccc(O)cc1)N1C(=O)[C@@H]2Cc3ccccc3CN2C1(C)C | 15.56% | 53.1% | 59% | 25.3% | 52.2% | 23.71 mg | – | – |
| O=C(O)[C@H](CS)NC(=O)[C@@H]1Cc2ccccc2CN1 (H-[Tic]-Cys-OH) | – | – | – | – | – | – | 20.91 mg | – |
| NCCCC[C@H](NC(=O)[C@@H]1Cc2ccccc2CN1)C(=O)O (H-[Tic]-Lys-OH) | – | – | – | – | – | – | 21.28 mg | – |
| COC(=O)[C@H](CS)N1C(=O)[C@@H]2Cc3ccccc3CN2C1(C)C | 96.3% | 68.9% | 53.7% | 30.8% | 60.7% | 12.9 mg | – | – |
| COC(=O)[C@H](CCSC)N1C(=O)[C@@H]2Cc3ccccc3CN2C1(C)C | 43.06% | 34% | 31.9% | 36.8% | 30.1% | 20.11 mg | – | – |
| COC(=O)[C@H](C)N1C(=O)[C@@H]2Cc3ccccc3CN2C1(C)C | 34.1% | 10.2% | 46.3% | 11.7% | 40.5% | 22.51 mg | – | – |
| COC(=O)[C@H](C(C)O)N1C(=O)[C@@H]2Cc3ccccc3CN2C1(C)C (stereo not given in full) | 35.21% | 46.3% | 59.9% | 57.2% | 45% | 20.01 mg | – | – |
| COC(=O)CN1C(=O)[C@@H]2Cc3ccccc3CN2C1(C)C | 75.35% | 66.1% | 44.5% | 10.9% | 58.9% | 15.21 mg | – | – |
| COC(=O)CC[C@@H](C(=O)OC)N1C(=O)[C@@H]2Cc3ccccc3CN2C1(C)C | 42.48% | 22.5% | 45.2% | 28% | 37.4% | 19.9 mg | – | – |
| COC(=O)[C@H](CCC(N)=O)N1C(=O)[C@@H]2Cc3ccccc3CN2C1(C)C | 38.61% | 31.8% | 25.9% | 69% | 48.1% | 22.7 mg | – | – |
| O=C(O)[C@H](Cc1c[nH]cn1)NC(=O)[C@@H]1Cc2ccccc2CN1 (H-[Tic]-His-OH) | – | – | – | – | – | – | 20.86 mg | – |
| COC(=O)[C@H](Cc1ccccc1)N1C(=O)[C@@H]2Cc3ccccc3CN2C1(C)C | 32.18% | 44.5% | 56.3% | 57.8% | 46.8% | 20.62 mg | – | – |
| CCC(C)[C@@H](C(=O)OC)N1C(=O)[C@@H]2Cc3ccccc3CN2C1(C)C (stereo not given in full) | 99% | 48.2% | 51.3% | 60.9% | 49.4% | 13.32 mg | – | – |
| CC(C)[C@H](NC(=O)[C@@H]1Cc2ccccc2CN1)C(=O)O (H-[Tic]-Val-OH) | – | – | – | – | – | – | 19.2 mg | – |
| COC(=O)[C@H](CCCCNC(=O)OCc1ccccc1)N1C(=O)[C@@H]2Cc3ccccc3CN2C1(C)C | 68.21% | 20.9% | 11.2% | 18.4% | 33.7% | 17.14 mg | – | – |
| O=C(O)C[C@H](NC(=O)[C@@H]1Cc2ccccc2CN1)C(=O)O (H-[Tic]-Asp-OH) | – | – | – | – | – | – | 21.67 mg | – |
| O=C(O)CNC(=O)[C@@H]1Cc2ccccc2CN1 (H-[Tic]-Gly-OH) | – | – | – | – | – | – | 20.24 mg | – |

| SMILES | Activity (Aorta) | inhibition at 10 µM [6] | inhibition at 10 µM [7] | inhibition at 10 µM [8] | inhibition at 10 µM [9] | Activity (Rattus norvegicus [10]) | Activity (Rattus norvegicus [11]) | other results |
| --- | --- | --- | --- | --- | --- | --- | --- | --- |
| COC(=O)[C@H](CC(C)C)N1C(=O)[C@@H]2Cc3ccccc3CN2C1(C)C | 74.68% | 31.4% | 29.2% | 38.3% | 37.5% | 14.1 mg | – | – |
| O=C(O)[C@@H](NC(=O)[C@@H]1Cc2ccccc2CN1)NC1CCC1 | – | – | – | – | – | – | 20.25 mg | IC50 [2]: 185 nM; IC50 [3]: 364 nM; IC50 [4]: 103 nM; IC50 [5]: 1400 nM |
| NC(=O)CC[C@H](NC(=O)[C@@H]1Cc2ccccc2CN1)C(=O)O (H-[Tic]-Gln-OH) | – | – | – | – | – | – | 22.08 mg | – |
| O=C(O)CC[C@H](NC(=O)[C@@H]1Cc2ccccc2CN1)C(=O)O (H-[Tic]-Glu-OH) | – | – | – | – | – | – | 19.69 mg | – |
| CC(C)C[C@H](NC(=O)[C@@H]1Cc2ccccc2CN1)C(=O)O (H-[Tic]-Leu-OH) | – | – | – | – | – | – | 20.23 mg | – |
| COC(=O)[C@H](CCCNC(=N)N[N+](=O)[O-])N1C(=O)[C@@H]2Cc3ccccc3CN2C1(C)C | 6.78% | 58.4% | 65.3% | 31.4% | 30.6% | 23.61 mg | – | – |
| COC(=O)C[C@@H](C(=O)OC)N1C(=O)[C@@H]2Cc3ccccc3CN2C1(C)C | 64.09% | 24.6% | 18.6% | 60.1% | 57.7% | 18.2 mg | – | – |
| C[C@H](NC(=O)[C@@H]1Cc2ccccc2CN1)C(=O)O (H-[Tic]-Ala-OH) | – | – | – | – | – | – | 21.4 mg | – |
| O=C(O)[C@H](Cc1ccc(O)cc1)NC(=O)[C@@H]1Cc2ccccc2CN1 (H-[Tic]-Tyr-OH) | – | – | – | – | – | – | 19.31 mg | – |
| O=C(O)[C@H](Cc1ccccc1)NC(=O)[C@@H]1Cc2ccccc2CN1 (H-[Tic]-Phe-OH) | – | – | – | – | – | – | 19.11 mg | – |
| CSCC[C@H](NC(=O)[C@@H]1Cc2ccccc2CN1)C(=O)O (H-[Tic]-Met-OH) | – | – | – | – | – | – | 21.74 mg | – |
| O=C(O)[C@H](Cc1cc2ccccc2[nH]1)NC(=O)[C@@H]1Cc2ccccc2CN1 | – | – | – | – | – | – | 21.3 mg | IC50 [2]: 234 nM; IC50 [3]: 120 nM; IC50 [4]: 374 nM; IC50 [5]: 668 nM |
| CCC(C)[C@H](NC(=O)[C@@H]1Cc2ccccc2CN1)C(=O)O (single isomer, unassigned) | – | – | – | – | – | – | 20.03 mg | – |
| COC(=O)[C@H](C(C)C)N1C(=O)[C@@H]2Cc3ccccc3CN2C1(C)C | 54.99% | 35% | 34.6% | 30.9% | 32.4% | 15.66 mg | – | – |
| O=C(O)[C@H](CO)NC(=O)[C@@H]1Cc2ccccc2CN1 (H-[Tic]-Ser-OH) | – | – | – | – | – | – | 23.58 mg | – |
| NC(=O)C[C@H](NC(=O)[C@@H]1Cc2ccccc2CN1)C(=O)O (H-[Tic]-Asn-OH) | – | – | – | – | – | – | 20.24 mg | – |
| N=C(N)NCCC[C@H](NC(=O)[C@@H]1Cc2ccccc2CN1)C(=O)O (H-[Tic]-Arg-OH) | – | – | – | – | – | – | 18.73 mg | – |
| C[C@@H](O)[C@H](NC(=O)[C@@H]1Cc2ccccc2CN1)C(=O)O (H-[Tic]-Thr-OH) | – | – | – | – | – | – | 21.25 mg | – |
